From article PMC10764271 (Saudi Pharmaceutical Journal : SPJ, 2023)
Like-named read-outs stand apart in the source and are kept apart here.

Assays:
Type in all cases: cell-based, human
MCF-7 = assay: MTT cytotoxicity assay, MCF-7
Method in brief: (§1)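 Cells grown in DMEM with 10 % FBS and 1 % antibiotics (100 U/ml penicillin), seeded at 1.0 × 10^4 cells/well and left 24 h at 37 °C, 5 % CO2. Medium replaced; test compound at 5, 10, 25 and 50 μM for 48 h. MTT (5 mg/mL solution) added for 4 h; formazan dissolved in DMSO; A570 read. Triplicates. % viability versus untreated cells; IC50 from dose–response analysis.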

MCF-10A = assay: MTT cytotoxicity assay, normal breast cell line MCF-10A; conditions: 48 h, read-out: IC50 Values MCF-10A
Method in brief: as §1

MDA-MB-231 = assay: MTT cytotoxicity assay, MDA-MB-231
Method in brief: as §1

[1] = Homo sapiens, MCF7, 48 h, read-out: IC50 Values MCF-7, MTT, 48 h, ±SD
[2] = Homo sapiens, MDA-MB-231, 48 h, read-out: IC50 Values MDA-MB-231, MTT, 48 h, ±SD

SMILES	IC50 (MCF-7; [1]) [µM]	IC50 (MCF-10A; Homo sapiens, MCF-10A) [µM]	IC50 (MDA-MB-231; [2]) [µM]	IC50 (MCF-7; read-out: IC50 Values MCF-7, MTT, 48 h, ±SD) [µM]	IC50 (MCF-10A; MTT, normal breast cell line, ±SD) [µM]	IC50 (MDA-MB-231; read-out: IC50 Values MDA-MB-231, MTT, 48 h, ±SD) [µM]
Cc1ccccc1Nc1ncccc1[N+](=O)[O-] [compound 3, 3-nitro-N-o-tolylpyridin-2-amine]	120 ± 0.3	> 100	112 ± 0.41	–	–	–
O=[N+]([O-])c1cccnc1NCc1ccccc1 [compound 1, N-benzyl-3-nitropyridin-2-amine]	122 ± 0.8	> 100	110 ± 0.4	–	–	–
Oc1ccc(Br)cc1C=Nc1cccnc1NC1CCCCC1 [H2L^5, 4-bromo-2-((2-(cyclohexylamino)pyridin-3-ylimino)methyl)phenol]	88.81 ± 0.81	> 100	82.2 ± 0.6	–	–	–
CCN(CC)c1ccc(C=Nc2cccnc2NCc2ccccc2)c(O)c1 [H2L^4, 2-((2-(benzylamino)pyridin-3-ylimino)methyl) −5-(diethylamino)phenol]	104.6 ± 0.2	> 100	81.1 ± 0.2	–	–	–
Nc1cccnc1NC1CCCCC1 [compound 5, N^2-cyclohexylpyridine-2,3-diamine]	112 ± 0.41	> 100	109 ± 0.8	–	–	–
CCN(CC)c1ccc(C=Nc2cccnc2Nc2ccccc2C)c(O)c1 [H2L^8, 2-((2-(o-toluidino)pyridin-3-ylimino)methyl)-5-(diethylamino)phenol]	88.3 ± 0.3	> 100	83.6 ± 0.3	–	–	–
Cc1ccccc1Nc1ncccc1N=Cc1cc(Br)ccc1O [H2L^7, 2-((2-(o-toluidino)pyridin-3-ylimino)methyl)-4-bromophenol]	88.3 ± 0.51	> 100	85.1 ± 0.4	–	–	–
N.N.[Cl][Pt][Cl] [Cisplatin, reference compound]	–	–	–	24.1 ± 0.8	64.6 ± 0.5	27 ± 0.8
Oc1ccc2ccccc2c1C=Nc1cccnc1NCc1ccccc1 [H2L^3, 1-((2-(benzylamino)pyridin-3-ylimino)methyl)naphthalen-2-ol]	112.4 ± 0.6	> 100	87.01 ± 0.3	–	–	–
Nc1cccnc1NCc1ccccc1 [compound 4, N^2-benzylpyridine-2,3-diamine]	109 ± 0.6	> 100	108 ± 0.2	–	–	–
Oc1ccccc1C=Nc1cccnc1NCc1ccccc1 [H2L^1, 2-((2-(benzylamino)pyridin-3-ylimino)methyl)phenol]	70.9 ± 0.4	> 100	75 ± 0.2	–	–	–
CCN(CC)c1ccc(C=Nc2cccnc2NC2CCCCC2)c(O)c1 [H2L^6, 2-((2-(cyclohexylamino)pyridin-3-ylimino)methyl)-5-(diethylamino)phenol]	99.6 ± 0.41	> 100	96 ± 0.4	–	–	–
O=[N+]([O-])c1cccnc1NC1CCCCC1 [compound 2, N-cyclohexyl-3-nitropyridin-2-amine]	118 ± 0.3	> 100	110.2 ± 0.3	–	–	–
Cc1ccccc1Nc1ncccc1N [compound 6, N^2-o-tolylpyridine-2,3-diamine]	112 ± 0.2	> 100	108 ± 0.2	–	–	–
Oc1ccc(Br)cc1C=Nc1cccnc1NCc1ccccc1 [H2L^2, 2-((2-(benzylamino)pyridin-3-ylimino)methyl)-4-bromophenol]	81.6 ± 0.6	> 100	81.6 ± 0.6	–	–	–
